Experimental findings from ChEMBL document CHEMBL1275590, “Novel arylimidamides for treatment of visceral leishmaniasis” (Antimicrob Agents Chemother, 2010) are described below.

By pIC50 is commonly meant the negative decadic logarithm of the IC50, by convention in mol/L. Broadly, the inhibition in vivo is the relative decrease from the control value, in per cent.

A short description of data set [1]: Induction of mutagenicity in Salmonella serovar Typhimurium TA 100 assessed as number of revertant colonies at 2 ug by Ames assay in presence of Aroclor 1254-induced rat liver S9 metabolic activation system. Type of data set: toxicity, subcellular, Salmonella enterica subsp. enterica serovar Typhimurium. In a few lines:
(§1)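 Ames plate incorporation with S. Typhimurium TA98 and TA100, with or without Aroclor 1254-induced rat liver S9 (10% vol/vol). Compound was dissolved in sterile water and serially diluted to 1–500 μg/plate. Positive controls were 2-nitrofluorene and sodium azide without S9, and 2-aminoanthracene with S9; sterile water and DMSO served as vehicles. Revertant colonies and background lawn were scored. A mutagen was defined as a mean revertant count at least 2-fold over solvent control. Single experiment.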
(In the Ames test, an excess of revertant colonies over the control signals mutagenicity.)

Data set [2] can be described thus: Induction of mutagenicity in Salmonella serovar Typhimurium TA 98 assessed as number of revertant colonies at 2 ug by Ames assay in presence of Aroclor 1254-induced rat liver S9 metabolic activation system. Type of data set: toxicity, subcellular, Salmonella enterica subsp. enterica serovar Typhimurium. An outline of the steps:
as §1

For data set [3], the system named is Leishmania donovani. Kind of data set: Antileishmanial activity against intracellular Leishmania donovani LV82 amastigotes infected in CD-1 mouse peritoneal macrophage. Type of data set: functional, organism-based. An outline of the steps: (§2)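 CD-1 mouse peritoneal macrophages, 5 × 10^4 cells/well in RPMI 1640 + 10% heat-inactivated FBS, adhered overnight. Infected overnight with stationary-phase LV82 promastigotes (5:1 parasite:macrophage), 37°C, 5% CO2. Medium then replaced with compound or vehicle for 72 h at 37°C. Methanol-fixed, Giemsa-stained; % infected macrophages counted at ×1,000. IC50 by four-parameter logistic nonlinear regression.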

For another data set, the system named is Leishmania amazonensis. Kind of data set: Antileishmanial activity against intracellular Leishmania amazonensis amastigotes. Type of data set: functional, organism-based.
The test system of data set [4] is Leishmania donovani. Kind of data set: Antileishmanial activity against intracellular Leishmania donovani LV82 amastigotes. Type of data set: functional, organism-based. An outline of the steps: as §2
Data set [5] concerns Leishmania donovani. Kind of data set: Antileishmanial activity against Leishmania donovani WR378 infected in golden Syrian hamster assessed as reduction in spleen parasitemia at 30 mg/kg/day, po administered for five days. Type of data set: functional. To be noted: 120 h. An outline of the steps:
(§3)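 11-day golden hamster VL model adapted from an 8-day method, using L. donovani WR378 metacyclic promastigotes. Dosing was oral, once daily for 5 days. Animals were euthanized on day 11 post-infection. Liver, spleen and femoral bone marrow (flushed with Schneider's medium) were harvested.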

The next data set relates to Leishmania major. Kind of data set: Antileishmanial activity against intracellular Leishmania major amastigotes. Type of data set: functional, organism-based.
Data set [6] deals with Leishmania donovani. Kind of data set: Antileishmanial activity against Leishmania donovani WR378 infected in golden Syrian hamster assessed as reduction in liver parasitemia at 30 mg/kg/day, po administered for five days. To be noted: 120 h. Type of data set: functional. In a few lines: as §3
The test system of data set [7] is Leishmania donovani. Kind of data set: Antileishmanial activity against Leishmania donovani axenic amastigotes. Type of data set: functional, organism-based.
Data set [8] has as its system Leishmania donovani. Kind of data set: Antileishmanial activity against Leishmania donovani WR378 infected in golden Syrian hamster assessed as reduction in bone marrow parasitemia at 30 mg/kg/day, po administered for five days. Type of data set: functional. The settings on record: 120 h. In a few lines: as §3
Data set [9] can be described thus: Induction of mutagenicity in Salmonella serovar Typhimurium TA 98 assessed as number of revertant colonies at 5 ug by Ames assay. Type of data set: toxicity, Salmonella enterica subsp. enterica serovar Typhimurium. To be noted: in vivo. In a few lines:
as §1

Data set [10] in a line: Induction of mutagenicity in Salmonella serovar Typhimurium TA 100 assessed as number of revertant colonies at 5 ug by Ames assay. Type of data set: toxicity, Salmonella enterica subsp. enterica serovar Typhimurium. To be noted: in vivo. In a few lines: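 Plate incorporation method with TA100, with and without Aroclor 1254-induced rat liver S9 (10% vol/vol). Compound dissolved in sterile water, serially diluted; plates scored for revertant count and background lawn versus controls. Mutagen if mean revertants at least 2-fold over mean solvent control. Positive controls: 2-nitrofluorene and sodium azide without S9, 2-aminoanthracene with S9; water and DMSO vehicles.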

Each structure is given as a SMILES string. pIC50: −log10 of the molar value. Where only a bound is given, the exact number is not on record here.

Turning to `Nc1ccc2cc3ccccc3cc2c1` [2-AMINOANTHRACENE], the Activity was determined as 2563 in data set [1] and 2744 in data set [2].
Turning to `N=C(N)c1ccc(OCCCCCOc2ccc(C(=N)N)cc2)cc1` [PENTAMIDINE], the pIC50 is 4.85 in the data set with Leishmania donovani [3], 6.08 with Leishmania amazonensis and less than 4.30 with Leishmania donovani [4].
On to `CCCCCCCCCCCCCCCCOP(=O)([O-])OCC[N+](C)(C)C` [MILTEFOSINE], for which the pIC50 in the data set on Leishmania donovani [3] was 4.62; in the data set with Leishmania major, 4.60; in the data set with Leishmania donovani [7], 5.07; with Leishmania donovani [4] it was 5.57. Further, the results for the inhibition in vivo at 30 mg/kg/day with Leishmania donovani [5], with Leishmania donovani [6] and in the data set on Leishmania donovani [8] were 79%, 88% and 91%, respectively.
As to `O=[N+]([O-])c1ccc2c(c1)Cc1ccccc1-2` [2-NITROFLUORENE], the Activity in data set [9] was determined as 1573.
`NC[C@@H]1O[C@H](O[C@H]2[C@@H](O)[C@H](O[C@@H]3[C@@H](O)[C@H](N)C[C@H](N)[C@H]3O[C@H]3O[C@H](CO)[C@@H](O)[C@H](O)[C@H]3N)O[C@@H]2CO)[C@H](N)[C@@H](O)[C@@H]1O` [PAROMOMYCIN]: the pIC50 with Leishmania donovani [3] was less than 4.00; in the data set with Leishmania amazonensis it was 4.72; with Leishmania major it was 4.60; in the data set with Leishmania donovani [7], less than 4.30; in the data set on Leishmania donovani [4], less than 4.30.
For `C[C@@H]1[C@H](O)[C@@H](C)/C=C/C=C/C=C/C=C/C=C/C=C/C=C/[C@H](O[C@@H]2O[C@H](C)[C@@H](O)[C@H](N)[C@@H]2O)C[C@@H]2O[C@](O)(C[C@@H](O)C[C@@H](O)[C@H](O)CC[C@@H](O)C[C@@H](O)CC(=O)O[C@H]1C)C[C@H](O)[C@H]2C(=O)O` [AMPHOTERICIN B], the pIC50 is 5.09 with Leishmania donovani [3]; 6.85 with Leishmania amazonensis; 6.68 with Leishmania major; 7.01 in the data set with Leishmania donovani [7]; 7.18 in the data set with Leishmania donovani [4].
For the molecule `[N-]=[N+]=[N-].[Na+]` [SODIUM AZIDE], the Activity in [10] is 1882.
